The values below come from ChEMBL document CHEMBL4665631, “Synthesis and biological evaluation of paclitaxel and vorinostat co-prodrugs for overcoming drug resistance in cancer therapy in vitro” (Bioorg Med Chem, 2019).

One data set concerns MCF7. Nature of the data set: Cytotoxicity against human MCF7 cells after 72 hrs by SRB assay. Format: functional, cell-based. Conditions: MCF7, 72 h. (In SRB staining, fixed cells bind dye roughly in proportion to their protein.)
Data set [1] is described as follows: Stability in PBS at pH 6 assessed as compound remaining after 24 hrs by HPLC analysis. In kind it is physicochemical. Conditions: read-out: Stabilty. In short, it runs like this: (§1)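 Co-prodrug stock diluted in 10 mM PBS at pH 7.4 or 6.0 and held at 37 °C. Sampled at 0.5, 1, 2, 3, 4, 6, 12 and 24 h. Intact co-prodrug, released PTX and released SAHA resolved by RP-HPLC. Amounts taken from external-standard concentration curves.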

Data set [2] concerns the target T1, Histone deacetylase (Homo sapiens) (UniProt Q13547+O15379+Q9UBN7+Q92769+Q9UQL6+Q8WUI4+Q9BY41+Q96DB2+P56524+Q9UKV0+Q969S8). Nature of the data set: Inhibition of HDAC in human MCF7 cells assessed as increase in tubulin acetylation measured after 10 to 24 hrs by Western blot analysis. In kind it is cell-based. Conditions: time hrs 10-24. Summed up: (§2)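 Cells in logarithmic phase seeded in 6-well plates and cultured overnight. Compound exposure at 37 °C for 10 h and 24 h, with untreated cells as control. Cells lysed in RIPA buffer and lysates boiled. Proteins separated by SDS-PAGE and semidry-transferred to nitrocellulose. Membranes probed with primary antibody overnight at 4 °C, then HRP-conjugated secondary antibody for 1 h at room temperature. Detection by chemiluminescence imaging.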

Data set [3] concerns the target T1, Histone deacetylase (Homo sapiens). The data set can be described thus: Inhibition of HDAC in human MCF7/ADR cells assessed as increase in tubulin acetylation measured after 10 to 24 hrs by Western blot analysis. To be noted: NCI/ADR-RES, time hrs 10-24. Format: cell-based. In short, it runs like this: as §2
In general terms: A western blot detects proteins with antibodies after separation by electrophoresis.

Data set [4] can be described thus: Half life in mouse plasma by HPLC analysis. Format: ADME, cell-free. In short, it runs like this:
(§3)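 Co-prodrug diluted into human or mouse plasma and incubated at 37 °C. Sampled at 0.5, 1, 2, 3, 4, 5 and 6 h. Each aliquot quenched with an equal volume of cold acetonitrile and centrifuged. Supernatant analysed by RP-HPLC, with compounds quantified against an external-standard concentration–area curve.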

Data set [5] addresses T1, Histone deacetylase (Homo sapiens). Nature of the data set: Inhibition of HDAC in human HCT-116 cells assessed as increase in tubulin acetylation measured after 10 to 24 hrs by Western blot analysis. Format: cell-based. Conditions: time hrs 10-24. Summed up:
as §2

Data set [6] is described as follows: Half life of compound in PBS buffer at pH 7.4 by HPLC analysis. Format: physicochemical. In short, it runs like this:
as §1

A further data set has as its system HCT-116. Nature of the data set: Cytotoxicity against human HCT-116 cells after 72 hrs by SRB assay. In kind it is functional, cell-based. Conditions: HCT-116, 72 h.
For a further data set, the system named is NCI/ADR-RES. Nature of the data set: Cytotoxicity against human MCF7/ADR cells after 72 hrs by SRB assay. Format: functional, cell-based.
The nature of data set [7]: Drug degradation in PBS assessed as SAHA release at pH 7.4 after 48 hrs by HPLC analysis. To be noted: buffer, pH 7.4, 48 h.
Data set [8] can be described thus: Half life in human plasma by HPLC analysis. Format: ADME, cell-free. Summed up: as §3
Data set [9] in a line: Retention time of the compound by HPLC method. Format: physicochemical. Summed up: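 Reversed-phase HPLC with a gradient of acetonitrile and water, both containing 0.1% formic acid, at 1 mL/min. Gradient ran 5% to 95% acetonitrile over 0–15 min, then held at 95% from 15 to 25 min. Injection volume 50 µL.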
Data set [10] can be described thus: Drug degradation in PBS assessed as PTX release at pH 7.4 after 48 hrs by HPLC analysis. To be noted: buffer, pH 7.4, 48 h.

The source made the active and inactive calls.

Broadly, the IC50 is the concentration that gives 50% inhibition. A higher IC50 goes with lower potency. By half-life is commonly meant the time needed for the level to fall by half in the phase considered. Low readings indicate rapid decline, high ones slow decline. Turning to `CC(=O)O[C@H]1C(=O)[C@@]2(C)[C@H]([C@H](OC(=O)c3ccccc3)[C@]3(O)C[C@H](OC(=O)[C@H](OC(=O)CNC(=O)ONC(=O)CCCCCCC(=O)Nc4ccccc4)[C@@H](NC(=O)c4ccccc4)c4ccccc4)C(C)=C1C3(C)C)[C@]1(OC(C)=O)CO[C@@H]1C[C@@H]2O`, the IC50 in the data set on MCF7 is 1.5 nM; in the data set on HCT-116, 9.55 nM; with NCI/ADR-RES, 1380 nM. The remaining at 24 h in [1] was over 85%. Besides, the inhibition entry in data set [2], in [3] and in data set [5] was “Active” throughout. Besides, the figures for the half-life in data set [4], in [6] and in data set [8] were 30 min, 120 min and 30 min, respectively. Besides, the values for the Drug degradation in data set [7] and in [10] were 56.8% and 50.3%, respectively. This molecule also had a Retention_time in [9] of 14.62 min.
Turning to `CC(=O)O[C@H]1C(=O)[C@@]2(C)[C@H]([C@H](OC(=O)c3ccccc3)[C@]3(O)C[C@H](OC(=O)[C@H](O)[C@@H](NC(=O)c4ccccc4)c4ccccc4)C(C)=C1C3(C)C)[C@]1(OC(C)=O)CO[C@@H]1C[C@@H]2O` [PACLITAXEL], the IC50 in the data set on MCF7 was under 1.5 nM; with NCI/ADR-RES, over 10000 nM. In addition, the inhibition entry in data set [2], in data set [3] and in data set [5] was “Active” throughout. The same molecule returned a Retention_time in data set [9] of 13.81 min.
Turning to `CC(=O)O[C@H]1C(=O)[C@@]2(C)[C@H]([C@H](OC(=O)c3ccccc3)[C@]3(O)C[C@H](OC(=O)[C@H](OC(=O)CCC(=O)ONC(=O)CCCCCCC(=O)Nc4ccccc4)[C@@H](NC(=O)c4ccccc4)c4ccccc4)C(C)=C1C3(C)C)[C@]1(OC(C)=O)CO[C@@H]1C[C@@H]2O`, the concentration for half-maximal inhibition (IC50) in the data set on MCF7 stood at 62.4 nM; with HCT-116, 144 nM; with NCI/ADR-RES it was 4020 nM. Moreover, the remaining at 24 h in [1] was over 85%. Also, the half-life in data set [4] and in [8] was 30 min in each case. Moreover, the Retention_time in [9] is given as 15.06 min.
In data set [9], `CC(=O)O[C@H]1C(=O)[C@@]2(C)[C@H]([C@H](OC(=O)c3ccccc3)[C@]3(O)C[C@H](OC(=O)[C@H](OC(=O)CCC(=O)O)[C@@H](NC(=O)c4ccccc4)c4ccccc4)C(C)=C1C3(C)C)[C@]1(OC(C)=O)CO[C@@H]1C[C@@H]2O` had a Retention_time of 13.63 min.
The same measure, in the same setting: under `O=C(CCCCCCC(=O)Nc1ccccc1)NO` [VORINOSTAT] stands 8.42 min.
